Measured values: paper PMC6884402 (ACS infectious diseases, 2018)
Entries after “also recorded” stand apart in the source; their conditions may differ.

Experiments:
[1] = system: RH strain of T. gondii expressing β-galactosidase (wild type cyt b); experiment: 72h T. gondii tachyzoite proliferation assay; format: cell-based; conditions: Toxoplasma gondii, read-out: T. gondii EC50
[2] = system: Dd2 P. falciparum strain; experiment: 72h P. falciparum blood stage proliferation assay; format: cell-based; conditions: Plasmodium falciparum, DD2, 72 h, read-out: Dd2 EC50 (P. falciparum)
Method in brief: (§1)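 Dd2 or I22L clone (I22L selected from Dd2 under quinolone pressure) blood stages in 2-fold dilution series, in triplicate. Final hematocrit 2% (v/v), starting parasitemia 0.2%. Incubated 72 h at 37°C under 5% CO2/5% O2/90% N2. SYBR Green I dye-detergent added for 1 h at room temperature in the dark, then fluorescence read. EC50 is the mean of ≥3 experiments. […]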

[3] = system: human cyt bc1; conditions: cited from earlier work
[4] = system: S. cerevisiae cyt bc1; conditions: cited from earlier work
[5] = system: T. gondii RH strain with T222P substitution in the cyt b Qi site; experiment: T. gondii T222P strain proliferation assay; format: cell-based, Toxoplasma gondii
Method in brief: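 Compounds were DMSO-diluted (≤0.5% final) over human foreskin fibroblast monolayers. Wild-type or Thr222Pro RH tachyzoites (4000/well) expressing gfp and β-galactosidase were added; the mutant came from chemical mutagenesis plus selection. After 72 h at 37°C, 5% CO2, cells were lysed and chlorophenol red β-galactopyranoside added for 4 h, read spectrophotometrically. Each run ≥3 times in quadruplicate. Resistance is the T222P/wild-type EC50 ratio.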

[6] = system: P. falciparum Dd2 strain with I22L substitution in cytochrome b; experiment: P. falciparum I22L strain proliferation assay; format: cell-based, Plasmodium falciparum
Method in brief: as §1

[7] = system: N. caninum; conditions: 10mg/kg dose; cited from earlier work
[8] = cited from earlier work
[9] = system: virulent Type I RH strain of T. gondii that expresses luciferase; experiment: In vivo efficacy against acute toxoplasmosis in mice; design: species or system Toxoplasma gondii; conditions: 5 mg/kg orally for 5 days; for survival of infected mice: CF-1 mice, 4 per group; for luminescence from infection: at day 13 / prior to euthanasia
[10] = system: Plasmodium; conditions: single dose of 1 mg/kg; cited from earlier work
[11] = rats, orally at 5 mk/kg; cited from earlier work

## CCCCCCCCCCCc1c(C)[nH]c2cc(OC)ccc2c1=O [Compound 2C, 7-methoxy-2-methyl-3-undecylquinolin-4(1H)-one]
[1]
  EC50: 0.37 nM
[2]
  EC50: 1.8 nM

## COc1cc2[nH]c(C)c(-c3ccc(Oc4ccc(OC(F)(F)F)cc4)cc3)c(=O)c2cc1Cl [Compound 4B]
[3]
  activity against human cyt bc1: do not inhibit
[4]
  activity against yeast (S. cerevisiae) cyt bc1: do not inhibit
[5]
  resistance caused by T222P substitution in T. gondii: causes resistance
[6]
  resistance caused by I22L substitution in P. falciparum: causes resistance

## Cc1[nH]c2cc(F)cc(F)c2c(=O)c1-c1ccc(Oc2ccc(OC(F)(F)F)cc2)cc1 [Compound 8B]
[7]
  efficacy against N. caninum infection: effective in reducing infection
[8]
  toxicity in general cell assays and in vivo efficacy studies: toxicity was not observed
[3]
  activity against human cyt bc1: has activity
[4]
  site of inhibition in S. cerevisiae cyt b: inhibit both the Qo and Qi site
[9]
  T. gondii DNA in brain (quantitative real-time PCR): not detected
  T. gondii DNA in spleen (quantitative real-time PCR): not detected
  survival of infected mice: survived until day 32; also recorded: all mice survived
[9]; listed as ELQ-400
  survival of infected mice: alive at the completion of the experiment
  T. gondii DNA in brain (quantitative real-time PCR): did not have infection detectable by PCR
  T. gondii DNA in spleen (quantitative real-time PCR): none of the mice
[10]
  efficacy in a mouse model of malaria: curative
[11]
  maximum concentration: 71.2 ng/mL

## O=C1C(O)=C([C@H]2CC[C@H](c3ccc(Cl)cc3)CC2)C(=O)c2ccccc21 [ATV, Atovaquone, reference compound]
[3]
  activity against human cyt bc1: has activity
[9]
  T. gondii DNA in brain (quantitative real-time PCR): developed both systemic and brain infection
  T. gondii DNA in spleen (quantitative real-time PCR): developed both systemic and brain infection
  luminescence from infection: detectable in the 2 surviving mice

## COc1ccc2c(=O)c(-c3ccc(Oc4ccc(OC(F)(F)F)cc4)cc3)c(C)[nH]c2c1 [Compound 2B]
[3]
  activity against human cyt bc1: do not inhibit
[4]
  activity against yeast (S. cerevisiae) cyt bc1: do not inhibit
[5]
  resistance caused by T222P substitution in T. gondii: causes resistance

## COc1cc2[nH]c(C)c(-c3ccc(Oc4ccc(OC(F)(F)F)cc4)cc3)c(=O)c2cc1F [Compound 3B]
[3]
  activity against human cyt bc1: do not inhibit
[4]
  activity against yeast (S. cerevisiae) cyt bc1: do not inhibit
[5]
  resistance caused by T222P substitution in T. gondii: causes resistance
[9]
  T. gondii DNA in brain (quantitative real-time PCR): evidence of brain infection by PCR that was similar to controls
  luminescence from infection: 3 of 4 mice did not have luminescence
[9]; listed as ELQ-316
  T. gondii DNA in brain (quantitative real-time PCR): had T. gondii infection in brain tissue
  T. gondii DNA in spleen (quantitative real-time PCR): not detected above the limits of detection in the spleen of 3 of 4 mice

## Cc1[nH]c2ccccc2c(=O)c1-c1ccc(Oc2ccc(OC(F)(F)F)cc2)cc1 [Compound 1B]
[3]
  activity against human cyt bc1: has activity
[4]
  activity against yeast (S. cerevisiae) cyt bc1: has activity
